The subject of data set [1] is L929. Kind of data set: Cytotoxicity against mouse L929 cells assessed as reduction in cell viability after 24 hrs by MTT assay. The format is cell-based. To be noted: l929, 24 h. The gist of the method:
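L929 fibroblasts in DMEM with 10% FBS at 37 °C, 5% CO2. Seeded at 1×10^3 cells per well, switched to serum-free DMEM at 90% confluency. Compounds from 1 mg/mL DMSO stocks tested at nine twofold dilutions for 24 h. MTT readout: viability = (A570−A630) sample / (A570−A630) control × 100.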

A further data set concerns Cryptococcus neoformans. Kind of data set: Antimicrobial activity against Cryptococcus neoformans after 72 hrs by microbroth dilution method. The format is functional. The gist of the method: (§1)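 Broth microdilution per NCCLS guidelines. Bacteria in Mueller-Hinton broth; fungi in MOPS-buffered RPMI 1640. Test compounds at 50-0.36 µg/mL, standard drugs over 32-0.0018 µg/mL. Inoculum 1-5 × 10^3 cells/mL, 35 °C in a moist chamber. A492 read at 24 h for bacteria, 48 h for C. albicans, 72 h for A. fumigatus, C. neoformans and S. schenckii, 96 h for T. mentagrophytes. MIC taken as 90% growth inhibition relative to growth control.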
(Broth dilution looks for growth in wells or tubes with falling amounts of substance.)

In data set [2] the test system is Aspergillus fumigatus. Description: Antimicrobial activity against Aspergillus fumigatus after 72 hrs by microbroth dilution method. In kind it is functional. The gist of the method:
as §1

Data set [3] concerns Trichophyton mentagrophytes. Kind of data set: Antimicrobial activity against Trichophyton mentagrophytes after 96 hrs by microbroth dilution method. The format is functional. The gist of the method: as §1
For data set [4], the system named is Klebsiella pneumoniae. Description: Antimicrobial activity against Klebsiella pneumoniae ATCC 27736 after 24 hrs by microbroth dilution method. The format is functional. As to conditions: ATCC 27736, 24 h. The gist of the method:
as §1

Data set [5] has as its system L929. Description: Cytotoxicity against mouse L929 cells assessed as change in morphology at MIC after 24 hrs using Giemsa staining by phase contrast microscopy. In kind it is cell-based. To be noted: l929, 24 h. The gist of the method: (§2)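 Mouse fibroblast L929 cells grown in DMEM with 10% FBS and antibiotic/antimycotic at 37 °C, 5% CO2. Medium switched to serum-free DMEM at 90% confluency, then compounds added (DMSO stocks) for 24 h. Cells fixed, stained with Giemsa for 30 min at 37 °C, washed with PBS, air dried and examined by phase-contrast microscopy.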

For data set [6], the system named is Klebsiella pneumoniae. Description: Ratio of methicillin MIC to compound MIC for Klebsiella pneumoniae ATCC 27736 after 24 hrs by microbroth dilution method. In kind it is functional.
The test system of data set [7] is Candida albicans. Description: Antimicrobial activity against Candida albicans after 48 hrs by microbroth dilution method. The format is functional. The gist of the method: as §1
The test system of data set [8] is Klebsiella pneumoniae. Kind of data set: Ratio of ampicillin MIC to compound MIC for Klebsiella pneumoniae ATCC 27736 after 24 hrs by microbroth dilution method. In kind it is functional.
Data set [9] has as its system Aspergillus fumigatus. Description: Ratio of clotrimazole MIC to compound MIC for Aspergillus fumigatus after 72 hrs by microbroth dilution method. In kind it is functional.
For data set [10], the system named is Klebsiella pneumoniae. Kind of data set: Ratio of gentamycin MIC to compound MIC for Klebsiella pneumoniae ATCC 27736 after 24 hrs by microbroth dilution method. In kind it is functional.
A further data set deals with Pseudomonas aeruginosa. Description: Antimicrobial activity against Pseudomonas aeruginosa ATCC BAA-427 after 24 hrs by microbroth dilution method. In kind it is functional. To be noted: ATCC BAA-427, 24 h. The method, boiled down:
as §1

The test system of data set [11] is Staphylococcus aureus. Kind of data set: Antimicrobial activity against vancomycin-resistant Staphylococcus aureus after 24 hrs by microbroth dilution method. The format is functional. The gist of the method:
(§3)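 Microbroth dilution in Mueller Hinton broth, following NCCLS guidelines. Test compounds were run at 50-0.36 µg/mL against an initial inoculum of 1-5 × 10^3 cells/mL. Plates were incubated in a moist chamber at 35 °C, and absorbance at 492 nm was read after 24 h. MIC was taken as 90% growth inhibition relative to the growth control.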

For data set [12], the system named is Staphylococcus aureus. Description: Antimicrobial activity against methicillin-resistant Staphylococcus aureus after 24 hrs by microbroth dilution method. In kind it is functional. The gist of the method: as §3
Another data set concerns Escherichia coli. Kind of data set: Antimicrobial activity against Escherichia coli ATCC 9637 after 24 hrs by microbroth dilution method. In kind it is functional. To be noted: ATCC 9637, 24 h. The method, boiled down: as §1
Data set [13] has as its system L929. Kind of data set: Cytotoxicity against mouse L929 cells assessed as change in morphology at 50 ug/ml after 24 hrs using Giemsa staining by phase contrast microscopy. To be noted: l929, 24 h. In kind it is cell-based. The gist of the method:
as §2

Data set [14] deals with Aspergillus fumigatus. Description: Ratio of miconazole MIC to compound MIC for Aspergillus fumigatus after 72 hrs by microbroth dilution method. The format is functional.
Data set [15] has as its system Klebsiella pneumoniae. Description: Ratio of vancomycin MIC to compound MIC for Klebsiella pneumoniae ATCC 27736 after 24 hrs by microbroth dilution method. In kind it is functional.
The test system of another data set is Sporothrix schenckii. Kind of data set: Antimicrobial activity against Sporothrix schenckii after 72 hrs by microbroth dilution method. In kind it is functional. The method, boiled down:
as §1

In data set [16] the test system is Staphylococcus aureus. Kind of data set: Antimicrobial activity against Staphylococcus aureus ATCC 25923 after 24 hrs by microbroth dilution method. In kind it is functional. As to conditions: ATCC 25923, 24 h. The gist of the method: as §1
The test system of data set [17] is Candida albicans. Description: Ratio of miconazole MIC to compound MIC for Candida albicans after 48 hrs by microbroth dilution method. In kind it is functional.
Data set [18] has as its system Staphylococcus aureus. Kind of data set: Ratio of vancomycin MIC to compound MIC for Staphylococcus aureus ATCC 25923 after 24 hrs by microbroth dilution method. In kind it is functional.
Data set [19] relates to Staphylococcus aureus. Kind of data set: Ratio of ampicillin MIC to compound MIC for Staphylococcus aureus ATCC 25923 after 24 hrs by microbroth dilution method. The format is functional.
Data set [20] deals with Trichophyton mentagrophytes. Kind of data set: Ratio of miconazole MIC to compound MIC for Trichophyton mentagrophytes after 96 hrs by microbroth dilution method. In kind it is functional.
The subject of data set [21] is Trichophyton mentagrophytes. Kind of data set: Ratio of fluconazole MIC to compound MIC for Trichophyton mentagrophytes after 96 hrs by microbroth dilution method. The format is functional.

Converted amounts (≈) assume the structure as drawn. Some results are limits rather than exact numbers.

In general, MIC refers to the lowest concentration that inhibits growth of the organism.

As for `CC(C)CCO[C@@H]1C=CC(=O)[C@@H](Cn2cc(COCC34CC5CC(CC(C5)C3)C4)nn2)O1`, the Activity result in the data set on L929 [1] is reported as “Dose-dependent effect”; in the data set with L929 [5], “Non-toxic”; in the data set on L929 [13] it was “Toxic”. Besides, the MIC against Cryptococcus neoformans was 50 µg/mL (≈ 113 µM); against Aspergillus fumigatus [2], 1.56 µg/mL (≈ 3.52 µM); in [3], 1.56 µg/mL (≈ 3.52 µM); against Klebsiella pneumoniae [4] it was 0.78 µg/mL (≈ 1.76 µM); in the data set on Candida albicans [7], above 50 µg/mL; in the data set on Pseudomonas aeruginosa it was 50 µg/mL (≈ 113 µM). Moreover, the MIC in the data set on Staphylococcus aureus [11] is 3.12 µg/mL (≈ 7.03 µM); against Staphylococcus aureus [12], 3.12 µg/mL (≈ 7.03 µM); in the data set with Escherichia coli, 50 µg/mL (≈ 113 µM); against Sporothrix schenckii, 50 µg/mL (≈ 113 µM); in the data set with Staphylococcus aureus [16] it was 1.56 µg/mL (≈ 3.52 µM). The Ratio in the data set with Klebsiella pneumoniae [6] is listed as 8; with Klebsiella pneumoniae [8], 16; in the data set with Aspergillus fumigatus [9], 5; with Klebsiella pneumoniae [10], 2; in the data set on Aspergillus fumigatus [14], 8; in the data set with Klebsiella pneumoniae [15], 16.
For `CC(C)CCO[C@@H]1C=CC(=O)[C@@H](Cn2cc(-c3ccc(F)cc3)nn2)O1`, the Ratio came to 4 in the data set on Candida albicans [17], 16 with Staphylococcus aureus [18] and 16 with Staphylococcus aureus [19]. For the same compound, the Activity entry with L929 [1] is listed as “Dose-dependent effect”; in the data set on L929 [5] it was “Non-toxic”; in the data set with L929 [13], “Toxic”. Besides, the MIC is 50 µg/mL (≈ 139 µM) with Cryptococcus neoformans; 50 µg/mL (≈ 139 µM) in the data set on Aspergillus fumigatus [2]; 1.56 µg/mL (≈ 4.34 µM) in data set [3]; above 50 µg/mL in the data set with Klebsiella pneumoniae [4]; 6.25 µg/mL (≈ 17.4 µM) with Candida albicans [7]; above 50 µg/mL in the data set with Pseudomonas aeruginosa. The minimum inhibitory concentration (MIC) against Staphylococcus aureus [11] is 3.12 µg/mL (≈ 8.68 µM); against Staphylococcus aureus [12] it was 3.12 µg/mL (≈ 8.68 µM); with Escherichia coli, above 50 µg/mL; in the data set with Sporothrix schenckii, 6.25 µg/mL (≈ 17.4 µM); in the data set on Staphylococcus aureus [16] it was 0.78 µg/mL (≈ 2.17 µM).
As to `CCCCO[C@@H]1C=CC(=O)[C@@H](Cn2cc(CCCCl)nn2)O1`, the Activity entry with L929 [1] is “Dose-dependent effect”; in the data set with L929 [5], “Non-toxic”; with L929 [13], “Toxic”. For the same compound, the minimal inhibitory concentration (MIC) in the data set with Cryptococcus neoformans is 50 µg/mL (≈ 153 µM); in the data set with Aspergillus fumigatus [2], above 50 µg/mL; in data set [3], 0.39 µg/mL (≈ 1.19 µM); with Klebsiella pneumoniae [4] it was above 50 µg/mL; against Candida albicans [7] it was 25 µg/mL (≈ 76.3 µM); with Pseudomonas aeruginosa, above 50 µg/mL. Besides, the minimum inhibitory concentration (MIC) against Staphylococcus aureus [11] is above 50 µg/mL; in the data set on Staphylococcus aureus [12], above 50 µg/mL; in the data set with Escherichia coli it was above 50 µg/mL; against Sporothrix schenckii, 3.12 µg/mL (≈ 9.52 µM); with Staphylococcus aureus [16], 12.5 µg/mL (≈ 38.1 µM). For the same compound, the Ratio in data set [20] is 2; in [21], 40.

Values taken from ChEMBL document CHEMBL3286335, “Synthesis of 2,3,6-trideoxy sugar triazole hybrids as potential new broad spectrum antimicrobial agents” (Eur J Med Chem, 2014).
